Screens deposited in PubChem by Sanford-Burnham Center for Chemical Genomics.
SENP6 block: blocks the human protease SENP6; Q9GZR1; Recombinant SENP6 catalytic domain, aminoluciferin luminescence; inhibition, % at 10 µM; hit rate 1.8% among 330,000;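 active means inhibition above about 50% at the single tested dose, limit read from the data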
SENP8 block-1: SENP8 (human) protease inhibition; Q96LD8; recombinant SENP8, Nedd8 substrate fluorescence; inhibition, % at 20 µM; hit rate 0.64% among 360,000; in the data active means inhibition mostly above about 40%, no sharp cut-off; inactive means mostly below about 27%
Target sequence (Q96LD8 whole entry, looked up): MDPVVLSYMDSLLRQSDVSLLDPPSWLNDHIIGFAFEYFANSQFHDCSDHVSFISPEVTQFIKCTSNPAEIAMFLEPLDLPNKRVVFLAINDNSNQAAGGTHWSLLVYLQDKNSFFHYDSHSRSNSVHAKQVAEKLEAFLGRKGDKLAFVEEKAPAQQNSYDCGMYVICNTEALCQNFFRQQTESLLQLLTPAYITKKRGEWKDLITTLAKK
SENP7 inh: inhibitors of human SENP7 protease. inhibition, % at 5 µM. recombinant SENP7, Z-RLRGG-aminoluciferin luminescence, 40 min. hit rate 1.5% among 330,000. Q9BQF6;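 active means inhibition above about 50% at the single test dose, limit read from the data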
SENP1 FRET inh: inhibitors of human SENP1 SUMO protease catalytic domain; Q9P0U3; recombinant SENP1 catalytic domain, CyPet-SUMO1-YPet FRET cleavage; inhibition, % at 10 µM; hit rate 0.21% among 360,000;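 active means inhibition at least 30% at 10 µM, raw YFP signal under a set limit, fluorescence ratio 0.5 to 1.5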
Target sequence (Q9P0U3 419-644 limits assumed): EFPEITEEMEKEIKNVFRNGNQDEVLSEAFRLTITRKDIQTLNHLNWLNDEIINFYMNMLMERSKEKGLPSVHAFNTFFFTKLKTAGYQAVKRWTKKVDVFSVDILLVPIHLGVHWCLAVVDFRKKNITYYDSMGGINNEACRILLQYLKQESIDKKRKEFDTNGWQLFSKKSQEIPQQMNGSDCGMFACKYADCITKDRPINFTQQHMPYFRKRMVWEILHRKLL
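Test system: human SENP1 catalytic domain; medium: Tris pH 8 buffer plus EDTA, NaCl, BME, BSA, NP40, catalase; incubation: 50 min reaction at room temperature; technique: FRET, CFP and YFP emission; controls: no-enzyme low control and enzyme-plus-DMSO high control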
SENP8 block-2: inhibitors of human SENP8 protease | Q96LD8 | purified SENP8, Z-RLRGG-aminoluciferin cleavage, luminescence | inhibition, % at 10 µM | hit rate 1.2% among 330,000 | AID 2540; in the data active means inhibition above about 50%
SENP8 conf: human SENP8 inhibition, confirmed; Recombinant SENP8, Z-RLRGG-aminoluciferin luminescence, 60 min; hit rate 40% among 6,200; shares compounds with SENP7 inh; inhibition, % at 12.5 µM;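 active means mean inhibition across replicates above about 50%, limit read from the data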
SENP6 confirm: human SENP6 inhibition, confirmed | recombinant SENP6, Z-RLRGG-aminoluciferin luminescence | hit rate 58% among 6,200 | inhibition, % at 12.5 µM | shares compounds with SENP7 inh
SENP7 conf: confirmation of human SENP7 protease inhibitors | shares compounds with SENP7 inh | recombinant SENP7, Z-RLRGG-aminoluciferin luminescence, 40 min | inhibition, % at 12.5 µM | hit rate 69% among 6,200 | AID 488917
Casp3 select: caspase-3 inhibition (SENP selectivity assay); inhibition, % at 12.5 µM; hit rate 60% among 6,200; purified caspase-3, Z-DEVD-aminoluciferin luminescence, 60 min; shares compounds with SENP7 inh; AID 488918;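 active means mean inhibition above about 50%, limit read from the data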
Luc interf: luminescence interference (SENP counter-screen). hit rate 39% among 6,200. Pre-incubated SENP8/Z-RLRGG-aminoluciferin, luciferase luminescence interference. shares compounds with SENP7 inh. inhibition, % at 12.5 µM;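 active means mean inhibition above about 50% when retested at one dose, limit read from the data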
Of the large screens only hits and unclear results are named; the others gave an inactive call (follow-up assays come after a bar, where shown). Only some compounds are listed: those with a hit (about 2.5% of all), similar ones and a draw of the others.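 How the source made its calls, unless noted: active means mean inhibition above about 50% in the one-dose retest (limit read from the data); inactive means the rest.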

Cc1ccc2c(c1)/C(=N/OC(=O)c1ccc(F)cc1)CCS2	none
Cc1ccccc1CNC(=O)C(=O)NCC1CCCN1S(=O)(=O)c1cccs1 (stereo not given)	none
Cc1cnc(C(=O)Nc2ccccc2-n2cccc2)cn1	none
COc1ccc(/C=N/Nc2nncc3ccccc23)c(OC)c1	SENP6 block 77, SENP7 inh 78, SENP8 block-2 64 | SENP8 conf inactive | SENP6 confirm 73 | SENP7 conf inactive | Casp3 select inactive | Luc interf inactive
O=C(Nc1ccccc1)N1CCC(C(=O)N2CCN(c3ccccc3F)CC2)CC1	none
O=C(/C=C/c1ccccc1Cl)Nc1cccc(O)c1	SENP6 block 98, SENP7 inh 96, SENP8 block-2 94 | SENP8 conf 96 | SENP6 confirm 97 | SENP7 conf 102 | Casp3 select 91 | Luc interf 96
COc1ccc(OC)c(NC(=O)C2(C)CCN2C(=O)C2(c3ccc(Cl)cc3)CCC2)c1 (stereo not given)	none (no result: SENP6 block, SENP7 inh, SENP8 block-2)
COc1ccccc1N(CC(=O)NCCSCc1ccccc1Cl)S(C)(=O)=O	none
COc1cc2c(cc1CNC[C@H]1O[C@@H](n3cnc4c(N)ncnc43)[C@H](O)[C@@H]1O)OCO2	none
Fc1ccc(-c2nnc(-c3ccc(Cl)cc3Cl)o2)cc1	SENP6 block 74.2, SENP7 inh 92.4, SENP8 block-2 72.2 | SENP8 conf 59.7 | SENP6 confirm 64.8 | SENP7 conf 86.0 | Casp3 select 79.3 | Luc interf inactive
COc1ccc(NC(=O)Nc2cc(C)ccc2F)cc1	SENP6 block 92, SENP8 block-2 88 | SENP8 conf inactive | SENP6 confirm 92 | SENP7 conf 101 | Casp3 select 91 | Luc interf 59
COc1ccccc1N=c1oc2cc(O)ccc2cc1C(N)=O	SENP6 block 91.3 | SENP8 conf 99.2 | SENP6 confirm 99.8 | SENP7 conf 100.9 | Casp3 select 98.9 | Luc interf 91.8
Cc1cccc(N=Nc2ccc(O)c3ncccc23)c1	SENP6 block 69.3 | SENP8 conf inactive | SENP6 confirm inactive | SENP7 conf inactive | Casp3 select inactive | Luc interf inactive
O=C(Nc1cccc(O)c1)c1cccc(C(=O)Nc2cccc(O)c2)c1	none
CC1=C(C(=O)N(C(C)C)C(C)C)CC(CC(=O)NCc2ccco2)C(=O)N1CCC1=CCCCC1 (stereo not given)	none (no result: SENP6 block, SENP7 inh, SENP8 block-2)
O[C@@H]1C[C@H](c2ccc(Cl)cc2)N(Cc2cccs2)C[C@H]1n1cc(C2CC2)nn1	none (no result: SENP6 block, SENP7 inh, SENP8 block-2)
COc1cccc(OCc2cc(/C=N/Nc3ccc(C(=O)O)cc3)ccc2OC)c1	SENP6 block 87, SENP8 block-2 80 | SENP8 conf 58 | SENP6 confirm 84 | SENP7 conf 95 | Casp3 select inactive | Luc interf inactive
O=C(Nc1ccc(F)cc1)Nc1ccc2c(c1)CCC2	none
c1ccc(OCc2nc3ccccc3s2)cc1	SENP6 block 92.8, SENP7 inh 95.3, SENP8 block-2 87.6 | SENP8 conf 84.8 | SENP6 confirm 95.6 | SENP7 conf 100.6 | Casp3 select 91.2 | Luc interf 84.2
CN1C(=O)/C(=C\c2cccc(OCc3ccccc3)c2)SC1=S	none
COc1ccc(-c2cc(-c3ccccc3)n[nH]2)c(O)c1	SENP6 block 68, SENP7 inh 65, SENP8 block-2 66 | SENP8 conf 74 | SENP6 confirm 72 | SENP7 conf 90 | Casp3 select inactive | Luc interf 72
CC1CCN(C(=O)CN2C(=O)NC(c3ccccc3)(c3ccccc3)C2=O)CC1	none
CCOc1ccc2nc(NC(=O)c3cnccn3)sc2c1	SENP7 inh 73.9 | SENP8 conf inactive | SENP6 confirm inactive | SENP7 conf inactive | Casp3 select 51.9 | Luc interf inactive
